Data set [1] relates to Staphylococcus aureus. Briefly: Antimicrobial activity against methicillin, quinolone-resistant Staphylococcus aureus by broth microdilution/CLSI method. The note with it: Staphylococcus aureus; read-out: MIC. The class given is functional. (In broth dilution the organism is exposed to a series of concentrations in liquid medium.)
For data set [2], the system named is Escherichia coli. Description: Antimicrobial activity against Escherichia coli tolC- by broth microdilution/CLSI method. Format: functional. The note with it: Escherichia coli; read-out: MIC.
The subject of data set [3] is Staphylococcus aureus. Description: Antimicrobial activity against methicillin-sensitive Staphylococcus aureus by broth microdilution/CLSI method. The note with it: Staphylococcus aureus; read-out: MIC. The class given is functional.
Data set [4] is described as follows: Solubility of the compound. The class given is physicochemical.
The target of another data set is DNA gyrase subunit B (Staphylococcus aureus, UniProt P0A0K8). Description: Inhibition of ATPase activity of Staphylococcus aureus GyrB. The method, boiled down:
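IC50 was determined against S. aureus GyrB in the routine screening assay. The enzyme concentration limits resolution below 10 nM.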

Data set [5] in a line: Ratio of MIC for methicillin, quinolone-resistant Staphylococcus aureus to fraction unbound in human plasma. Format: ADME.
The next data set relates to Streptococcus pneumoniae. Description: Antibacterial activity against Streptococcus pneumoniae by broth microdilution/CLSI method. The note with it: Streptococcus pneumoniae; read-out: MIC. Format: functional.
For another data set, the system named is Moraxella catarrhalis. Briefly: Antimicrobial activity against Moraxella catarrhalis by broth microdilution/CLSI method. The note with it: Moraxella catarrhalis; read-out: MIC. The class given is functional.
Data set [6] deals with Escherichia coli. Briefly: Antimicrobial activity against wild-type Escherichia coli Eco523 by broth microdilution/CLSI method. The class given is functional. The note with it: Escherichia coli, Eco523; read-out: MIC.
The subject of another data set is Haemophilus influenzae. Briefly: Antimicrobial activity against Haemophilus influenzae by broth microdilution/CLSI method. Format: functional. Conditions: Haemophilus influenzae; read-out: MIC.
The nature of data set [7]: Percentage unbound in human plasma. The class given is ADME, cell-free.
A short description of data set [8]: Clearance in rat at 10 mg/kg, iv. Format: ADME, organism-based. Further details: dose 10 mg/kg, route intravenous. Conditions: in vivo.
A further data set has as its system Streptococcus pyogenes. Briefly: Antimicrobial activity against Streptococcus pyogenes by broth microdilution/CLSI method. Format: functional.
Data set [9] in a line: Octanol-phosphate buffer distribution coefficient, log D of the compound at pH 7.4 by shake flask method. Format: physicochemical.

The structures appear in SMILES notation. ≈ marks a conversion by molar mass, not a printed value. Some results are limits rather than exact numbers.

Sequence of DNA gyrase subunit B (P0A0K8 whole entry): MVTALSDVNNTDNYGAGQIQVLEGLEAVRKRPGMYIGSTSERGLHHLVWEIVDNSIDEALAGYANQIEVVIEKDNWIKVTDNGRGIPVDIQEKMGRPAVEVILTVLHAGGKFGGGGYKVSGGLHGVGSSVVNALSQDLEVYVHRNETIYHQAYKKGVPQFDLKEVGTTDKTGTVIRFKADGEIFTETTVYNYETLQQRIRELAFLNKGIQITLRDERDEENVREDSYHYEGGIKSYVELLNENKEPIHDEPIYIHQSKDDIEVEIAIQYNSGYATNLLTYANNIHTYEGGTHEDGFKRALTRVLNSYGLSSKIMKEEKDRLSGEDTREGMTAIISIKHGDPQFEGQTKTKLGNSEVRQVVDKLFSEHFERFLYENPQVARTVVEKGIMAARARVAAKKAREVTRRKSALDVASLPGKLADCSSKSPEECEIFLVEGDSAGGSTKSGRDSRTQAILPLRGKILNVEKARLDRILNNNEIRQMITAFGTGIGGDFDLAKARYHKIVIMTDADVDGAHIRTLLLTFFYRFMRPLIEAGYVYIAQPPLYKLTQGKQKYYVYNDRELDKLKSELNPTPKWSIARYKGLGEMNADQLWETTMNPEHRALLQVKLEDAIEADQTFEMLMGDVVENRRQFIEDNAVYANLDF

A word on the solubility: it is how much of the substance goes into solution per volume. Low values mean little dissolved substance, high ones much dissolved substance. By IC50 is commonly meant the point on the concentration scale where inhibition reaches its midpoint. Low values mean greater potency, high ones weaker potency. As usually defined, the fraction unbound is free concentration divided by total concentration. Low values mean extensive binding, high ones weak binding. Broadly, the clearance is the rate of elimination divided by the concentration. High values mean a high capacity for elimination, low ones a low capacity for elimination. What is called logD is the decadic logarithm of the distribution of all forms, ionised or not, between an organic phase and buffer at a given pH. Higher therefore signals a more lipophilic compound. On to `CO[C@H]1CN(c2nc(C(C)=O)c(C(=O)O)s2)CC[C@H]1NC(=O)c1[nH]c(C)c(Cl)c1Cl`, for which the MIC in the data set on Staphylococcus aureus [1] was found to be 0.063 µg/mL (≈ 0.133 µM); in the data set with Escherichia coli [2] it was 0.26 µg/mL (≈ 0.547 µM); in the data set with Staphylococcus aureus [3], 0.063 µg/mL (≈ 0.133 µM); in the data set with Streptococcus pneumoniae, 0.02 µg/mL (≈ 0.0421 µM); in the data set on Moraxella catarrhalis, 0.02 µg/mL (≈ 0.0421 µM); in the data set with Escherichia coli [6], 30 µg/mL (≈ 63.1 µM). Besides, the values for the MIC in the data set on Haemophilus influenzae and in the data set on Streptococcus pyogenes were 0.15 µg/mL (≈ 0.316 µM) and 0.02 µg/mL (≈ 0.0421 µM), respectively. Moreover, in [4], the solubility was 890 µM (≈ 423 µg/mL). Besides, the IC50 at DNA gyrase subunit B is less than 10 nM. In addition, the Ratio in [5] is on record as 3.7. For the same molecule, the free fraction (fraction unbound) in data set [7] was found to be 0.019. In addition, the clearance in [8] came to 9.3 mL/min/kg. The log distribution coefficient (logD) in data set [9] came to 0.36.
For the molecule `COc1cc(OC)nc(-c2nc(N3CC[C@@H](NC(=O)c4[nH]c(C)c(Cl)c4Cl)[C@@H](OC)C3)sc2C(=O)O)n1`, the MIC in the data set on Staphylococcus aureus [1] was determined as 0.05 µg/mL (≈ 0.0875 µM); with Escherichia coli [2] it was 1 µg/mL (≈ 1.75 µM); in the data set on Staphylococcus aureus [3], 0.025 µg/mL (≈ 0.0437 µM); in the data set with Streptococcus pneumoniae, 0.016 µg/mL (≈ 0.028 µM); in the data set on Moraxella catarrhalis, 0.016 µg/mL (≈ 0.028 µM); in the data set on Escherichia coli [6], 32 µg/mL (≈ 56 µM). Also, the MIC worked out at 0.25 µg/mL (≈ 0.437 µM) in the data set with Haemophilus influenzae and 0.016 µg/mL (≈ 0.028 µM) in the data set with Streptococcus pyogenes. Moreover, the IC50 on DNA gyrase subunit B was less than 10 nM. In addition, in [5], the Ratio worked out at 1.4. Besides, in [7], the unbound share (fraction unbound) is 0.036. In data set [8], this molecule registered a clearance of 6.3 mL/min/kg. For the same molecule, the logD in data set [9] was found to be 1.7.
For `CNC(=O)c1nc(N2CC[C@@H](NC(=O)c3[nH]c(C)c(Cl)c3Cl)[C@@H](OC)C2)sc1C(=O)O`, the MIC was determined as 0.063 µg/mL (≈ 0.128 µM) in the data set on Staphylococcus aureus [1]; 0.3 µg/mL (≈ 0.612 µM) with Escherichia coli [2]; 0.063 µg/mL (≈ 0.128 µM) in the data set with Staphylococcus aureus [3]; 0.016 µg/mL (≈ 0.0326 µM) in the data set on Streptococcus pneumoniae; 0.011 µg/mL (≈ 0.0224 µM) with Moraxella catarrhalis; 18 µg/mL (≈ 36.7 µM) in the data set on Escherichia coli [6]. Moreover, the values for the MIC with Haemophilus influenzae and against Streptococcus pyogenes were 0.14 µg/mL (≈ 0.285 µM) and 0.013 µg/mL (≈ 0.0265 µM), respectively. Besides, the concentration in solution in [4] (solubility) was 56 µM (≈ 27.5 µg/mL). The IC50 at DNA gyrase subunit B was less than 10 nM. The Ratio in [5] came out at 3.15. Further, the fraction unbound in data set [7] was 0.02. Further, the clearance in data set [8] came to 14 mL/min/kg. The pH-dependent lipophilicity (logD) in data set [9] was determined as 1.3.
Consider `CO[C@H]1CN(c2nc(-c3ccncn3)c(C(=O)O)s2)CC[C@H]1NC(=O)c1[nH]c(C)c(Cl)c1Cl`, for which the MIC in the data set with Staphylococcus aureus [1] is 0.031 µg/mL (≈ 0.0606 µM); in the data set with Escherichia coli [2], 0.5 µg/mL (≈ 0.978 µM); with Staphylococcus aureus [3], less than 0.06 µg/mL; in the data set on Streptococcus pneumoniae, less than 0.06 µg/mL; with Moraxella catarrhalis, less than 0.06 µg/mL; with Escherichia coli [6], 16 µg/mL (≈ 31.3 µM). For the same molecule, the MIC was 0.12 µg/mL (≈ 0.235 µM) in the data set with Haemophilus influenzae and less than 0.06 µg/mL in the data set on Streptococcus pyogenes. This molecule registered a solubility in data set [4] of 350 µM (≈ 179 µg/mL). Further, the concentration for half-maximal inhibition (IC50) against DNA gyrase subunit B was less than 10 nM. Also, the Ratio in data set [5] turned out to be 0.74. This molecule also showed a fraction unbound in data set [7] of 0.042. The molecule further displayed a clearance in data set [8] of 3.8 mL/min/kg. In addition, the pH-dependent lipophilicity (logD) in [9] amounted to 1.7.
As for `CO[C@H]1CN(c2nc(C)c(C(=O)O)s2)CC[C@H]1NC(=O)c1[nH]c(C)c(Cl)c1Cl`, the MIC in the data set with Staphylococcus aureus [1] was 0.053 µg/mL (≈ 0.118 µM); with Escherichia coli [2] it was 0.25 µg/mL (≈ 0.559 µM); in the data set on Staphylococcus aureus [3], 0.031 µg/mL (≈ 0.0693 µM); in the data set with Streptococcus pneumoniae it was 0.013 µg/mL (≈ 0.0291 µM); in the data set with Moraxella catarrhalis it was 0.008 µg/mL (≈ 0.0179 µM); in the data set on Escherichia coli [6], greater than 8 µg/mL. The MIC in the data set with Haemophilus influenzae is 0.072 µg/mL (≈ 0.161 µM); in the data set on Streptococcus pyogenes it was less than 0.008 µg/mL. The molecule further gave a solubility in [4] of 450 µM (≈ 201 µg/mL). The molecule further gave a concentration for half-maximal inhibition (IC50) against DNA gyrase subunit B of less than 10 nM. The Ratio in [5] stood at 2.9. The same molecule registered a fraction unbound in [7] of 0.018. This molecule displayed a clearance in data set [8] of 26 mL/min/kg. In data set [9], this molecule had a pH-dependent lipophilicity (logD) of 1.2.
`COCC(COC)(COC)NC(=O)c1nc(N2CC[C@@H](NC(=O)c3[nH]c(C)c(Cl)c3Cl)[C@@H](OC)C2)sc1C(=O)O`: the MIC in the data set on Staphylococcus aureus [1] came to 0.031 µg/mL (≈ 0.0498 µM); with Escherichia coli [2] it was 1.3 µg/mL (≈ 2.09 µM); in the data set with Staphylococcus aureus [3] it was 0.031 µg/mL (≈ 0.0498 µM); in the data set with Streptococcus pneumoniae, 0.016 µg/mL (≈ 0.0257 µM); in the data set with Moraxella catarrhalis it was 0.008 µg/mL (≈ 0.0129 µM); in the data set on Escherichia coli [6] it was 29 µg/mL (≈ 46.6 µM). Besides, the values for the MIC in the data set on Haemophilus influenzae and against Streptococcus pyogenes were 0.15 µg/mL (≈ 0.241 µM) and 0.016 µg/mL (≈ 0.0257 µM), respectively. Moreover, in data set [4], the concentration in solution (solubility) was 720 µM (≈ 448 µg/mL). The IC50 against DNA gyrase subunit B was less than 10 nM. Moreover, in data set [5], the Ratio came out at 0.66. The fraction unbound in [7] was 0.047. Moreover, in [8], the clearance is 18 mL/min/kg. Moreover, the pH-dependent lipophilicity (logD) in data set [9] was found to be 1.9.
In the case of `CO[C@H]1CN(c2nc(C(=O)NC3COC(C)(C)OC3)c(C(=O)O)s2)CC[C@H]1NC(=O)c1[nH]c(C)c(Cl)c1Cl`, the MIC in the data set with Escherichia coli [2] is 0.76 µg/mL (≈ 1.29 µM); in the data set with Staphylococcus aureus [3], less than 0.06 µg/mL; with Streptococcus pneumoniae, 0.016 µg/mL (≈ 0.0271 µM); with Moraxella catarrhalis, 0.008 µg/mL (≈ 0.0135 µM); in the data set on Escherichia coli [6] it was 14 µg/mL (≈ 23.7 µM); with Haemophilus influenzae it was 0.16 µg/mL (≈ 0.271 µM). The MIC against Streptococcus pyogenes is 0.016 µg/mL (≈ 0.0271 µM). Also, the solubility in [4] is greater than 1000 µM. In addition, the 50% inhibitory concentration (IC50) at DNA gyrase subunit B was less than 10 nM. In addition, the Ratio in data set [5] is recorded as less than 1.8. Besides, the unbound share (fraction unbound) in data set [7] turned out to be 0.036. The same molecule came in with a clearance in data set [8] of 38 mL/min/kg. Also, in [9], the log distribution coefficient (logD) was 1.2.

Values taken from ChEMBL document CHEMBL3352173, “Optimization of pyrrolamide topoisomerase II inhibitors toward identification of an antibacterial clinical candidate (AZD5099)” (J Med Chem, 2014).
